This is a sample that favours compounds with a hit; in the whole collection about 2.9% have one here.
CAL PDZ FP-1: inhibitors of human CAL PDZ peptide binding; Q9HD26; purified CAL PDZ, TMR-peptide fluorescence polarization, 1 h; inhibition, % at 20 µM; 330,000 tested, 0.02% active;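 active = highest replicate inhibition of at least 40%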
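Material: tagged CAL PDZ protein CerCALP, purified; buffer or medium: sodium phosphate/NaCl buffer pH 7.4 with TCEP, IgG, Thesit; also added: fluorescent TMR peptide probe; schedule: 1 h incubation at room temperature before polarization reading; technique: fluorescence polarization from S- and P-plane intensities, G-factor corrected; control set: unlabelled peptide and DMSO controls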
DENV2 CPE: protects cells from dengue virus 2 cytopathic effect | CPE inhibition, % at 9.99 µM | 350,000 tested, 1.7% active | DENV2-infected cells, cytopathic effect rescue, plate reader; in the data active = CPE inhibition above about 20%, passing the limit was not always enough; inconclusive = no clear call, values can overlap the other calls; tested in BHK-21 cells
CAL PDZ FP-2: inhibitors of human CAL PDZ peptide binding; 300,000 tested, 0.92% active; purified CAL PDZ, TMR-peptide fluorescence polarization, 1 h; inhibition, % at 24.9 µM; Q9HD26; AID 602252;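 active = mean inhibition of at least 30% with at least half of replicates also reaching 30%; inconclusive = no clear call, values can overlap the other calls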
SIRT5 block: inhibitors of human sirtuin-5 desuccinylase. Q9NXA8. Purified SirT5, succinyl-peptide AMC, trypsin-coupled fluorescence. inhibition, % at 15 µM. 330,000 tested, 1.1% active; in the data active = inhibition above about 15%; inconclusive = no clear call, values can overlap the other calls
ERAP1 HTS inh: blocks human ERAP1 aminopeptidase activity. Q9NZ08. recombinant ERAP1, Leu-AMC fluorescence, 60 min. inhibition, % at 10.7 µM. 340,000 tested, 0.15% active. AID 652197;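 active = mean replicate inhibition of at least 30%, or all replicates individually reaching that 30% level; inactive = mean below 30% and not every replicate reaching it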
Target sequence (Q9NZ08 whole entry, looked up): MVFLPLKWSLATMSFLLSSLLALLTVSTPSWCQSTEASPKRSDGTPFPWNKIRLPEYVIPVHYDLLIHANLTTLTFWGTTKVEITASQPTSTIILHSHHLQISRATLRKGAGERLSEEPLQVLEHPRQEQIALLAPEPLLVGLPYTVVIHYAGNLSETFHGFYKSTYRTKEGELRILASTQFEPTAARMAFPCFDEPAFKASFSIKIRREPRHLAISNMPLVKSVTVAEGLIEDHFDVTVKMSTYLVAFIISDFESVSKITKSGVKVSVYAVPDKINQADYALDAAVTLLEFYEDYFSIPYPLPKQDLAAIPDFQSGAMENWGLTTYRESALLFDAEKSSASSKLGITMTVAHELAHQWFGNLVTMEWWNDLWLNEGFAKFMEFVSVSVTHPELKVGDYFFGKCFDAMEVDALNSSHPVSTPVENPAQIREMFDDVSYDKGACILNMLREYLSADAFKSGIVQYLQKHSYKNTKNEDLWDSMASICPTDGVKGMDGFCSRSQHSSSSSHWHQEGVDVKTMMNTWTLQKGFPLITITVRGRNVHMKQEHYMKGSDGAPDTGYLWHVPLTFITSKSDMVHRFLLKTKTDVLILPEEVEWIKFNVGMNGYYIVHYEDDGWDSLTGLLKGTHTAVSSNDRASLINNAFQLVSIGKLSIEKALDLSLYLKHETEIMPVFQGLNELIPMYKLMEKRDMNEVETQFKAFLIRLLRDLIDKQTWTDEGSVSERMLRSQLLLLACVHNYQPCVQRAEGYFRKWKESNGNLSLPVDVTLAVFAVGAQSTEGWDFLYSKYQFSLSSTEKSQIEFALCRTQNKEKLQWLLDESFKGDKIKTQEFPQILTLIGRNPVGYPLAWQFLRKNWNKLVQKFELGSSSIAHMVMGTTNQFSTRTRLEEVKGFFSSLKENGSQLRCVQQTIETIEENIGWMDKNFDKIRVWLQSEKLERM
S100A4 MyoIIA: S100A4-myosin IIA interaction inhibition | P26447 | S100A4/TAMRA-MyoIIA peptide fluorescence polarization | inhibition, % at 10.7 µM | 360,000 tested, 0.14% active | AID 652163;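 active = mean inhibition of at least 70% across replicates, with every replicate also reaching that level; inconclusive = mean inhibition reaches 70% but some replicates fall short; inactive = mean inhibition below 70%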
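Test system: S100A4 monomer protein. Medium: HEPES buffer with Ca2+, pH 7.2. Reagent: fluorescent myosin IIA peptide, 5 nM. Compound dosing: single-point compound testing. Timing: 5 min between mix addition and reading. Benchmarks: DMSO neutral and TFP positive wells.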
Of the large screens only hits and unclear results are named; the others gave an inactive call; ! = not confirmed by another sample.

C/C=C/c1ccc([C@@H]2[C@@H](CN(C(=O)COC)C(C)C)N(C(C)=O)[C@H]2CO)cc1	SIRT5 block 17 (no result: CAL PDZ FP-1, CAL PDZ FP-2, ERAP1 HTS inh)
CC(C)(C)CNC(=O)c1cccc2c1C(=O)c1ccc(N3CCCC3)cc1S2(=O)=O	DENV2 CPE 29 (no result: SIRT5 block)
Fc1ccccc1CN1[C@@H]2CNC[C@H]1C2c1ccc(-c2ccncc2)cc1 (some centres undefined)	none (no result: CAL PDZ FP-1, CAL PDZ FP-2)
C[C@@H]1CN([C@H](C)CO)S(=O)(=O)c2ccc(-c3cccnc3)cc2O[C@H]1CN(C)C(=O)CC1CC1	none (no result: CAL PDZ FP-1, CAL PDZ FP-2)
CCCc1cn([C@H]2C[C@@H]3O[C@H](CO)CC[C@@H]3O[C@@H]2CCc2ccc(-c3ccccc3C#N)cc2)nn1	DENV2 CPE 28 (no result: CAL PDZ FP-1, CAL PDZ FP-2)
O=C(NCCN1C(=O)C2C3C=CC(C3)C2C1=O)Nc1ccc(Br)cc1 (centres undefined)	none (no result: CAL PDZ FP-2, SIRT5 block, ERAP1 HTS inh)
COc1ccccc1C1CC(=O)Oc2cc(C)c(Br)c(C)c21 (centres undefined)	SIRT5 block 35
CCOC(=O)N1CCC(N2C(=O)c3ccccc3C2Nc2ccc(S(=O)(=O)N(CC)CC)cc2)CC1 (centres undefined)	CAL PDZ FP-2 67
CCCC(=O)Nc1ccc2c(c1)C(=O)N(C)C[C@@H](OC)[C@H](C)CN(C(C)=O)[C@@H](C)CO2	none (no result: CAL PDZ FP-1, CAL PDZ FP-2)
COC1=CC(=Cc2c(N)n3nc(CC(=O)N4CCCCC4)sc3nc2=O)C=C(OC)C1=O	SIRT5 block 32
Cc1ccc2nsnc2c1NC(=O)COc1ccccc1	none
Cc1ccc(S(=O)(=O)N2CCOC2CNC(=O)C(=O)NCCCc2ccccc2)cc1 (centres undefined)	DENV2 CPE inconclusive
CCCN(C)C[C@H]1Oc2cc(-c3ccccc3)ccc2S(=O)(=O)N([C@H](C)CO)C[C@H]1C	none (no result: CAL PDZ FP-1, CAL PDZ FP-2)
CO[C@@H]1CN(C)C(=O)c2ccc(NC(C)=O)cc2OC[C@H](C)N(C(=O)CC2CC2)C[C@@H]1C	none (no result: CAL PDZ FP-1, DENV2 CPE, CAL PDZ FP-2, ERAP1 HTS inh)
Cc1ccccc1-c1ccc([C@H]2[C@@H](CO)N3CCCCN(CC4CC4)C[C@H]23)cc1	none (no result: CAL PDZ FP-1, CAL PDZ FP-2)
CCCC#Cc1ccc2c(c1)O[C@H](CN(C)C(=O)NC(C)C)[C@H](C)CN([C@H](C)CO)S2(=O)=O	none (no result: CAL PDZ FP-1, CAL PDZ FP-2)
C[C@@H]1CN([C@H](C)CO)C(=O)c2cccc(NC(=O)Nc3ccc(C(F)(F)F)cc3)c2O[C@@H]1CN(C)Cc1ccc(-c2ccccc2)cc1	DENV2 CPE inconclusive, SIRT5 block 103 (no result: CAL PDZ FP-1, CAL PDZ FP-2)
COc1ccccc1NC(=O)CN1CCCCCC1	CAL PDZ FP-2 47
COc1ccc(NC(=O)N(C)C[C@@H]2Oc3c(NS(=O)(=O)c4ccc(OC)cc4)cccc3C(=O)N([C@H](C)CO)C[C@H]2C)cc1	none (no result: CAL PDZ FP-1, CAL PDZ FP-2)
CCO/C=C1/C(=O)N(Cc2ccccc2)C(=O)c2ccccc21	SIRT5 block 26
C[C@@H]1CN([C@@H](C)CO)C(=O)c2cc(-c3cccc(F)c3)cnc2O[C@H]1CN(C)C	SIRT5 block 20 (no result: CAL PDZ FP-1, CAL PDZ FP-2)
COc1cccc2c1C(=O)c1c(O)c3c(c(O)c1C2=O)C[C@@](O)(C(=O)CO)C[C@@H]3O[C@H]1C[C@H](N)[C@@H](O)[C@H](C)O1	none (no result: DENV2 CPE, SIRT5 block, ERAP1 HTS inh, S100A4 MyoIIA)
O=C(NCCCN1CCCC1=O)c1cc2c(s1)CCCCC2	CAL PDZ FP-2 80 (no result: CAL PDZ FP-1)
C/C=C/c1ccc([C@@H]2[C@@H](CO)N(C(C)=O)[C@H]2CN(C(=O)COC)C(C)C)cc1	SIRT5 block 34 (no result: CAL PDZ FP-1, CAL PDZ FP-2, ERAP1 HTS inh)
COc1ccc2c3c(n(C)c2c1)[C@H](CO)N(S(C)(=O)=O)CC31CCN(Cc2cccnc2)CC1	none (no result: CAL PDZ FP-1, CAL PDZ FP-2)
O=C(CSc1nnc2ccc(-c3ccc(F)cc3)nn12)N1CCCC1	ERAP1 HTS inh 34
C/C=C/c1ccc([C@H]2[C@@H](CO)N(C(C)=O)[C@H]2CN(CC(C)C)C(C)=O)cc1	none (no result: CAL PDZ FP-1, CAL PDZ FP-2, SIRT5 block, ERAP1 HTS inh, S100A4 MyoIIA)
CC1CCN(c2ccc3c(c2)S(=O)(=O)c2cccc(C(=O)NC4CCCCC4)c2C3=O)CC1	DENV2 CPE 34 (no result: SIRT5 block, ERAP1 HTS inh)
C[C@@H]1CN([C@H](C)CO)C(=O)c2cc(NS(=O)(=O)c3ccc(Cl)cc3)ccc2O[C@@H](C)CCCCO[C@@H]1CN(C)Cc1ccc2c(c1)OCO2	DENV2 CPE inconclusive, SIRT5 block 19! (no result: CAL PDZ FP-1, CAL PDZ FP-2)
C[C@@H]1CCCCO[C@H](CN(C)C(=O)CCCN(C)C)[C@@H](C)CN([C@H](C)CO)C(=O)c2cc(NC(=O)CCC(F)(F)F)ccc2O1	none (no result: CAL PDZ FP-1, DENV2 CPE, CAL PDZ FP-2)
CC1CCN(S(=O)(=O)c2ccc(C(=O)N(C)C3CCS(=O)(=O)C3)cc2)CC1 (centres undefined)	SIRT5 block 24.9

Compound activity from PubChem.
